# Results collected from several papers.
# Lines come from different studies, so protocols differ.
SMILES,system,setting,concentration
CC(C)n1ncc2c(C(=O)NCC3(C)CNC3)cc(C3CC3)nc21,"female BALB/c mouse, plasma","intraperitoneal, 50 mg/kg, 1 h",2660 ng/mL
Fc1ccc(Oc2ccc(Nc3ccc4ncc(OCC5CCNCC5)nc4c3)cc2)cc1,"SCID mouse, plasma","intraperitoneal, 50 mg/kg, 24 h",1700 nM
CN(C)C(=O)c1cc2cnc(Nc3ccc(-c4ccc5c(=O)cc(N6CCOCC6)oc5c4)cc3)nc2n1C1CCCC1,"BALB/c mouse, brain","oral, 20 mg/kg, 24 h, single dose",5.3 ng/g
CC(C)(C)S(=O)(=O)c1cc2c(Nc3ccc4scnc4c3)ncnc2cc1OCCOP(=O)(O)O,"BALB/c mouse, plasma","oral, 10 mg/kg, 2 h",145 ng/mL
CC1(C)NC(=O)N(c2ccc(F)c(S(C)(=O)=O)c2)C1=O,"male Swiss mouse, plasma","oral, 100 mg/kg, 48 h",20 ng/mL
OCc1nc2ccc(NCc3ccc(C(F)(F)F)cc3)cc2[nH]1,"male BALB/c mouse, brain","oral, 10 mg/kg, 6 h",227 ng/g
Cc1ccc2c(c1)C(=O)[C@]1(O)CCN(c3ccc4nc(C)ccc4c3)C1=N2,"mouse, plasma","subcutaneous, 10 mg/kg, 30 min",2500 nM
O=C1CCC(N2Cc3cc(CO)c(F)cc3C2=O)C(=O)N1 (centres unmarked),"male CD-1 mouse, plasma","intravenous, 1 mg/kg, 2 h",8.1 ng/mL
CC(C)c1cc(C(=O)NCCN)c2cnn(C(C)C)c2n1,"female BALB/c mouse, plasma","intraperitoneal, 50 mg/kg, 15 min",2010 ng/mL
Cc1nc2ccc(OCc3ccc(C(F)(F)F)cc3)cc2[nH]1,"male BALB/c mouse, brain","oral, 10 mg/kg, 4 h",2000 ng/g
NCc1cc2c(cc1F)C(=O)N(C1CCC(=O)NC1=O)C2 (centres unmarked),"male CD-1 mouse, plasma","oral, 10 mg/kg, 1 h",81 ng/mL
CCOC(=O)c1c(NC(=O)CNC(C)C)sc2c1CCCCC2,"male mouse, brain","intraperitoneal, 100 mg/kg, 30 min",15800 ng/g
CC1(C)NC(=O)N(c2ccc(F)c(Br)c2)C1=O,"male Swiss mouse, plasma","oral, 100 mg/kg, 1 h",29700 ng/mL
O=C1CCC(N2Cc3cc(C4CCN(Cc5ccccc5)CC4)ccc3C2=O)C(=O)N1 (centres unmarked),"male CD-1 mouse, plasma","oral, 3 mg/kg, 1 h",235 ng/mL
